# Structures can show the parent of a compound that is named as a salt. Where a SMILES comes first, the peptide text is derived from it. [ ]: non-standard residue; d: D form. Hyp = O=C(O)[C@@H]1C[C@@H](O)CN1
# Columns and labels:
# [1] = tested on: platelet aggregation induced by ADP; conditions: read-out: IC50 of antiplatelet activity induced by ADP; cited from earlier work
# bleeding time = assay: Tail bleeding assay; assay type: in vivo, ICR mice; conditions: mice, n = 10; for Effect on bleeding time (BT) (in words): doses of 300 and 400 μmol/kg b.w. oral; for Bleeding time (BT): 100 μmol/kg b.w. oral, tail cut 3 mm, saline 37 °C, maximum 900 s
# thymus and spleen = assay: Thymus index and spleen index; assay type: in vivo, ICR mice; conditions: oral administration at doses of 300 or 450 μmol/kg b.w.; mice
# Summary of the method: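 The same orally dosed ICR mice (300 or 450 μmol/kg b.w. peptide, saline vehicle) were weighed and sacrificed after the tail-bleeding test. Thymus and spleen were excised, washed in PBS, blotted and weighed. Indices were computed as organ weight / body weight (mg/g). Gross appearance of the organs was checked for atrophy, hyperplasia or swelling.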
# [2] = tested on: human platelet aggregation; conditions: at 1 mg/mL; cited from earlier work
# [3] = tested on: platelet aggregation induced by ADP; assay: Inhibition of ADP-induced platelet aggregation in vitro; assay type: cell-based, rat; conditions: data not shown
# Summary of the method: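 Rat aortic blood was anticoagulated with sodium citrate (1:9, v/v) and spun at 50 × g for 10 min to give PRP. A further 750 × g, 10 min spin gave PPP, used to dilute PRP to 2–3 × 10^8. PRP was preincubated with buffer or peptide for 5 min at 37 °C, then ADP (0.1 mM) was added. Aggregation at 5 min was read on an aggregometer. Inhibition % was calculated versus the buffer control, and IC50 was derived by curve fitting.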
molecule,measurement,setting,value
SSGE,IC50,[1],480 µM
"O=C(O)CC[C@H](NC(=O)CNC(=O)[C@@H]1C[C@@H](O)CN1)C(=O)N[C@@H](Cc1ccccc1)C(=O)NCC(=O)O [OGEFG, Hyp-Gly-Glu-Phe-Gly] (H-[Hyp]GEFG-OH)",Effect on bleeding time (BT) (in words),bleeding time,no significant increase in BT
same,Acute toxicological effects (in words),thymus and spleen,no acute toxicological effects
"CC(=O)Oc1ccccc1C(=O)O [aspirin, Aspirin, reference compound]",Bleeding time (BT),bleeding time,5.345 min
"COC(=O)[C@H](c1ccccc1Cl)N1CCc2sccc2C1 [clopidogrel, clopidogrel hydrogen sulfate, reference compound]",Bleeding time (BT),bleeding time,> 15 min
LTFPRIVFVLG,Inhibition of platelet aggregation,[2],76.69%
"N[C@@H](CC(=O)O)C(=O)N[C@@H](CCC(=O)O)C(=O)NCC(=O)N1CCC[C@H]1C(=O)O [DEGP, Asp-Glu-Gly-Pro] (H-DEGP-OH)",Effect on bleeding time (BT) (in words),bleeding time,no significant increase in BT
same,Acute toxicological effects (in words),thymus and spleen,no acute toxicological effects
VFPQ,Activity against ADP-induced platelet aggregation (in words),[3],poor activities
